Measurements as given in ChEMBL document CHEMBL1152671, “Structure-activity relationship studies of manzamine A: amidation of positions 6 and 8 of the beta-carboline moiety” (Bioorg Med Chem, 2009).
Values after ≈ are worked out from the molar mass of the structure shown. Active and inactive are the calls of the source.

Experiments:
Plasmodium berghei = assay: Antimalarial activity against Plasmodium berghei NK65 infected in Swiss Webster mice (Mus musculus) assessed as inhibition of parasitaemia at 30 mg/kg, perorally daily for 3 consecutive days administered 2 hrs after infection measured on day 28 post infection; type: functional; settings: route oral
How it was run: (§1)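 Male Swiss Webster mice, 18–20 g, inoculated intraperitoneally with 2 × 10⁷ P. berghei NK-65 parasitized red blood cells taken from a donor mouse. Groups of 5 mice were dosed orally about 2 h post-infection, once daily on […], at 3.3, 10 or 30 mg/kg. Controls were vehicle and chloroquine 10 mg/kg. Mice were observed after each dose for toxicity signs. Parasitemia was read on Giemsa-stained tail-blood smears, with suppression on days 5 and 7 and cure defined as no parasitemia to day 28.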

Candida albicans [1] = tested on: Candida albicans
Aspergillus fumigatus [2] = assay: Antifungal activity against Aspergillus fumigatus by modified NCCLS method; type: functional, organism-based
Cryptococcus neoformans [3] = assay: Antifungal activity against Cryptococcus neoformans after 24 hrs by alamar blue assay; type: functional
Mus musculus = assay: Toxicity in Swiss Webster mice (Mus musculus) infected with Plasmodium berghei NK65 at 30 mg/kg, perorally QD for 3 consecutive days administered 2 hrs after infection; type: organism-based; parameters: dose 30 mg/kg, route oral; settings: in vivo, po; how it was run: as §1
Pseudomonas aeruginosa = assay: Antibacterial activity against Pseudomonas aeruginosa by modified NCCLS method; type: functional, organism-based
Plasmodium falciparum [4] = assay: Antimalarial activity against chloroquine-sensitive Plasmodium falciparum D6 infected in African green monkey (Cercopithecus aethiops) Vero cells assessed as parasite LDH activity after 72 hrs; type: functional, organism-based
Plasmodium falciparum [5] = assay: Antimalarial activity against chloroquine-resistant Plasmodium falciparum W2 infected in African green monkey (Cercopithecus aethiops) (Cercopithecus aethiops) Vero cells assessed as parasite LDH activity after 72 hrs; type: functional, organism-based
[6] = tested on: Mycobacterium intracellulare; assay: Antibacterial activity against Mycobacterium intracellular by alamar blue assay; type: functional, organism-based
Candida albicans [7] = assay: Antifungal activity against Candida albicans by modified NCCLS method; type: functional, organism-based
Vero = assay: Cytotoxicity against african green monkey Vero cells up to 470 nM by neutral red assay; type: cell-based; settings: chlorocebus sabaeus
Aspergillus fumigatus [8] = tested on: Aspergillus fumigatus
[9] = tested on: Mycobacterium intracellulare; assay: Antibacterial activity against Mycobacterium intracellular after 24 hrs by alamar blue assay; type: functional
Cryptococcus neoformans [10] = assay: Antifungal activity against Cryptococcus neoformans by modified NCCLS method; type: functional, organism-based
Escherichia coli = assay: Antibacterial activity against Escherichia coli by modified NCCLS method; type: functional, organism-based
Candida albicans [11] = assay: Antifungal activity against Candida albicans after 24 hrs by alamar blue assay
Aspergillus fumigatus [12] = assay: Antifungal activity against Aspergillus fumigatus after 24 hrs by alamar blue assay
[13] = Therapeutic index, ratio of TC50 for african green monkey (Cercopithecus aethiops) Vero cells to IC50 for chloroquine-sensitive Plasmodium falciparum D6 infected in african green monkey (Cercopithecus aethiops) Vero cells; type: cell-based; settings: read-out: TI
[14] = Therapeutic index, ratio of TC50 for african green monkey (Cercopithecus aethiops) Vero cells to IC50 for chloroquine-resistant Plasmodium falciparum W2 infected in african green monkey (Cercopithecus aethiops) Vero cells; type: cell-based; settings: read-out: TI
[15] = Cryptococcus neoformans, read-out: IC50
[16] = Candida albicans, read-out: IC50

| SMILES | MIC (Candida albicans [1]) | IC50 (Aspergillus fumigatus [2]) | MIC (Cryptococcus neoformans [3]) | Activity (Pseudomonas aeruginosa) | IC50 (Plasmodium falciparum [4]) [nM] | IC50 (Plasmodium falciparum [5]) [nM] | IC50 [6] [nM] | IC50 (Candida albicans [7]) | Activity (Vero) | MIC (Aspergillus fumigatus [8]) | MIC [9] [µM] | IC50 (Cryptococcus neoformans [10]; [15]) [nM] | Activity (Escherichia coli) | other results |
| --- | --- | --- | --- | --- | --- | --- | --- | --- | --- | --- | --- | --- | --- | --- |
| O=C(Nc1ccc2[nH]c3c(C4=C[C@@]5(O)CC/C=C\CCCCN6CC[C@@H]4[C@]4(C[C@@H]7/C=C\CCCCN7[C@H]45)C6)nccc3c2c1)C1CCCCC1 [6-CYCLOHEXAMIDOMANZAMINE A] | inactive | Not Active | inactive | inactive | 34 | 53 | 1260 | Not Active | Non-toxic | inactive | 1.86 (≈ 1.25 µg/mL) | 22300 | inactive | inhibition in vivo at 30 mg/kg (Plasmodium berghei): 24%; Activity (Mus musculus): Non-toxic |
| CC(=O)Nc1cccc2c1[nH]c1c(C3=C[C@@]4(O)CC/C=C\CCCCN5CC[C@@H]3[C@]3(C[C@@H]6/C=C\CCCCN6[C@H]34)C5)nccc12 [8-ACETAMIDOMANZAMINE A] | inactive | Not Active | inactive | inactive | 182 | 231 | 1650 | Not Active | Non-toxic | inactive | 2.06 (≈ 1.25 µg/mL) | 33400 | inactive | – |
| O=C(Nc1cccc2c1[nH]c1c(C3=C[C@@]4(O)CC/C=C\CCCCN5CC[C@@H]3[C@]3(C[C@@H]6/C=C\CCCCN6[C@H]34)C5)nccc12)C1CCCCC1 [8-CYCLOHEXAMIDOMANZAMINE A] | inactive | Not Active | inactive | inactive | 950 | 995 | 11100 | Not Active | Non-toxic | inactive | 14.8 (≈ 10 µg/mL) | – | inactive | IC50 (Cryptococcus neoformans [10]): Not Active |
| CC(C)C(=O)Nc1cccc2c1[nH]c1c(C3=C[C@@]4(O)CC/C=C\CCCCN5CC[C@@H]3[C@]3(C[C@@H]6/C=C\CCCCN6[C@H]34)C5)nccc12 [8-ISOBUTAMIDOMANZAMINE A] | inactive | Not Active | inactive | inactive | 158 | 205 | 1030 | Not Active | Non-toxic | inactive | 1.97 (≈ 1.25 µg/mL) | 3160 | inactive | – |
| CCCC(=O)Nc1cccc2c1[nH]c1c(C3=C[C@@]4(O)CC/C=C\CCCCN5CC[C@@H]3[C@]3(C[C@@H]6/C=C\CCCCN6[C@H]34)C5)nccc12 [8-N-BUTAMIDOMANZAMINE A] | inactive | Not Active | inactive | inactive | 35 | 121 | 868 | Not Active | Non-toxic | inactive | 1.97 (≈ 1.25 µg/mL) | 23700 | inactive | – |
| CCCCCC(=O)Nc1cccc2c1[nH]c1c(C3=C[C@@]4(O)CC/C=C\CCCCN5CC[C@@H]3[C@]3(C[C@@H]6/C=C\CCCCN6[C@H]34)C5)nccc12 [8-N-HEXAMIDOMANZAMINE A] | inactive | Not Active | inactive | inactive | 32 | 65 | 30 | Not Active | Non-toxic | inactive | 0.468 (≈ 0.31 µg/mL) | 3780 | inactive | inhibition in vivo at 30 mg/kg (Plasmodium berghei): 62%; Activity (Mus musculus): Non-toxic |
| CCCCCCC(=O)Nc1cccc2c1[nH]c1c(C3=C[C@@]4(O)CC/C=C\CCCCN5CC[C@@H]3[C@]3(C[C@@H]6/C=C\CCCCN6[C@H]34)C5)nccc12 [8-N-OCTAMIDOMANZAMINE A] | inactive | Not Active | 29 µM (≈ 19.6 µg/mL) | inactive | 55 | 43 | 508 | Not Active | Non-toxic | inactive | 1.81 (≈ 1.23 µg/mL) | 1010 | inactive | – |
| CCCCC(=O)Nc1cccc2c1[nH]c1c(C3=C[C@@]4(O)CC/C=C\CCCCN5CC[C@@H]3[C@]3(C[C@@H]6/C=C\CCCCN6[C@H]34)C5)nccc12 [8-N-PENTAMIDOMANZAMINE A] | inactive | Not Active | inactive | inactive | 53 | 49 | 695 | Not Active | Non-toxic | inactive | 0.973 (≈ 0.63 µg/mL) | 4630 | inactive | – |
| CC(C)(C)C(=O)Nc1cccc2c1[nH]c1c(C3=C[C@@]4(O)CC/C=C\CCCCN5CC[C@@H]3[C@]3(C[C@@H]6/C=C\CCCCN6[C@H]34)C5)nccc12 [8-PIVALAMIDOMANZAMINE A] | inactive | Not Active | inactive | inactive | 170 | 232 | 540 | Not Active | Non-toxic | inactive | 0.973 (≈ 0.63 µg/mL) | – | inactive | IC50 (Cryptococcus neoformans [10]): Not Active |
| C[C@@H]1[C@H](O)[C@@H](C)/C=C/C=C/C=C/C=C/C=C/C=C/C=C/[C@H](O[C@@H]2O[C@H](C)[C@@H](O)[C@H](N)[C@@H]2O)C[C@@H]2O[C@](O)(C[C@@H](O)C[C@@H](O)[C@H](O)CC[C@@H](O)C[C@@H](O)CC(=O)O[C@H]1C)C[C@H](O)[C@H]2C(=O)O [AMPHOTERICIN B] | – | – | 2.71 µM (≈ 2.5 µg/mL) | – | – | – | – | – | – | – | – | 920 | – | MIC (Candida albicans [11]): 1.35 µM (≈ 1.25 µg/mL); IC50 (Aspergillus fumigatus [2]; Aspergillus fumigatus, read-out: IC50): 1620 nM; MIC (Aspergillus fumigatus [12]): 2.7 µM (≈ 2.5 µg/mL); IC50 (Candida albicans [7]; [16]): 487 nM |
| O[C@]12C=C(c3nccc4c3[nH]c3ccccc34)[C@@H]3CCN(CCCC/C=C\CC1)C[C@@]31C[C@@H]3/C=C\CCCCN3[C@H]12 [MANZAMINE A] | inactive | – | – | – | 8 | 11 | – | – | – | – | – | 1850 | – | IC50 (Candida albicans [7]; [16]): 3660 nM; selectivity ratio [13]: 44; selectivity ratio [14]: 25 |
